According to ChEMBL document CHEMBL4364260, “Discovery of Ziresovir as a Potent, Selective, and Orally Bioavailable Respiratory Syncytial Virus Fusion Protein Inhibitor” (J Med Chem, 2019):
Calls of active or inactive are those of the source. The calls are words filed in the database; no cut-off is given here.

Legend:
[1] = Half-life in cynomolgus monkey at 2 mg/kg, iv; assay type: ADME, organism-based, Macaca fascicularis; conditions: in vivo
Procedure, shortened: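 Cynomolgus monkeys got single doses of 2 mg/kg iv and 10 mg/kg po as a solution in 12.5% captisol in water. Plasma CL, Vss, iv T1/2, AUC and oral F were derived.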

[2] = Half-life in Beagle dog at 1 mg/kg, iv; assay type: ADME, organism-based, Canis lupus familiaris; conditions: in vivo
Procedure, shortened: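 Beagle dog single-dose PK at 1 mg/kg iv and 10 mg/kg po, dosed as a solution in 12.5% captisol in water. Plasma clearance, Vss, iv T1/2, AUC and F were reported.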

[3] = Half-life in Sprague-Dawley rat at 2 mg/kg, iv; assay type: ADME, organism-based; conditions: in vivo
Procedure, shortened: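 Rat single-dose PK: 2 mg/kg iv and 10 mg/kg po. Compound was given as a solution in 5% DMSO/40% PEG400/55% of 0.9% saline. Plasma CL, Vss, iv half-life, AUC and oral bioavailability were reported.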

[4] = AUC (0 to 24 hrs) in CD-1 mouse lung at 10 mg/kg/day, po administered via gavage and measured up to 24 hrs by LC/MS/MS analysis; assay type: ADME, organism-based; design: dose 10 mg/kg/day, time < 24 hr, route oral
Human respirovirus 1 = experiment: Antiviral activity against Human parainfluenza virus 1 infected in human Hep2 cells assessed as reduction in virus induced cytopathic effect after 5 days by CCK-8 assay; assay type: functional, organism-based
[5] = AUC (0 to 24 hrs) in CD-1 mouse at 50 mg/kg, po; assay type: ADME, organism-based; design: dose 50 mg/kg, time < 24 hr, route oral; conditions: in vivo
Procedure, shortened: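 Single-dose PK in mouse at 5 mg/kg iv or 50 mg/kg po, as a solution in 5% DMSO, 40% PEG400 and 55% 0.9% sodium chloride. Plasma AUC was taken from the oral arm, with CL, Vss, iv T1/2 and F also derived.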

SMILES: Cc1ccc2nc(N3CCS(=O)(=O)c4ccccc4C3)nc(NCC3(N)COC3)c2c1 [ZIRESOVIR]
- half-life [1]: 1 h
- half-life [2]: 2.8 h
- half-life [3]: 1.2 h
- AUC at 24 h [4]: 72400 ng·h/mL
- Activity (Human respirovirus 1): inactive
- AUC(0-t) at 24 h [5]: 1970 ng·h/mL
